What was measured:
[1] = target: T1, Substance-P receptor (Homo sapiens, UniProt P25103); assay: Displacement of [125I]SP from human NK1 receptor expressed in CHO cells; assay type: cell-based
[2] = target: T1, Substance-P receptor; assay: Displacement of [125I]SP from human NK1 receptor expressed in CHO cells in presence of 50% human serum; assay type: cell-based
[3] = test system: Gerbil, jird; assay: Inhibition of agonist-induced foot tapping in iv dosed gerbil; assay type: functional; settings: Meriones
Procedure, shortened: (§1)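 Gerbils received the test compound by iv infusion, followed by a central (icv) injection of an NK1 agonist at a set time after infusion (0, 4 or 24 h). The agonist-induced foot-tapping response was monitored for blockade. Results are reported as % inhibition at a single dose (mpk) or as ED50.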

[4] = target: Cytochrome P450 3A4 (Homo sapiens, UniProt P08684); assay: Inhibition of human CYP3A4; assay type: ADME
[5] = target: Cytochrome P450 2D6 (Homo sapiens, UniProt P10635); assay: Inhibition of human CYP2D6; assay type: ADME
[6] = target: Cytochrome P450 2C9 (Homo sapiens, UniProt P11712); assay: Inhibition of human CYP2C9; assay type: ADME
[7] = test system: Gerbil, jird; assay: Inhibition of agonist-induced foot tapping in iv dosed gerbil after 24 hrs; assay type: functional; settings: Meriones; procedure, shortened: as §1
[8] = test system: Gerbil, jird; assay: Inhibition of agonist-induced foot tapping in gerbil at 6 mpk, iv after 24 hrs; assay type: functional; settings: Meriones; procedure, shortened: as §1
[9] = test system: Gerbil, jird; assay: Inhibition of agonist-induced foot tapping in gerbil at 2 mpk, iv after 24 hrs; assay type: functional; settings: Meriones, 4 h, in the assay text read “after 4 hrs” for “after 24 hrs”; procedure, shortened: as §1
[10] = Half life in rat; assay type: ADME, organism-based; settings: in vivo
[11] = test system: Gerbil, jird; assay: Inhibition of agonist-induced foot tapping in gerbil at 3 mpk, iv after 24 hrs; assay type: functional; settings: Meriones; procedure, shortened: as §1

T1 sequence (P25103 whole entry): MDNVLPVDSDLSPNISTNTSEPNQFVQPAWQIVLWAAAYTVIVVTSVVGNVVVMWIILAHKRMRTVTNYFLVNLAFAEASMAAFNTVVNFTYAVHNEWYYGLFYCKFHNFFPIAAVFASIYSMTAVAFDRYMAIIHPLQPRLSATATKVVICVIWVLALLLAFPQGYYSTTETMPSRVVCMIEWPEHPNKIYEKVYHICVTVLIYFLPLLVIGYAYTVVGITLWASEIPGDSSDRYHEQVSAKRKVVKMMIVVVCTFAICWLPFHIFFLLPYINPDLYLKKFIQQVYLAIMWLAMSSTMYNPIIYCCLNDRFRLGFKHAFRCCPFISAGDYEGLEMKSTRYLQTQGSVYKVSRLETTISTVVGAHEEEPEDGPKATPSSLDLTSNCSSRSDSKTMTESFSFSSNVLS
Sequence of Cytochrome P450 3A4 (P08684 whole entry): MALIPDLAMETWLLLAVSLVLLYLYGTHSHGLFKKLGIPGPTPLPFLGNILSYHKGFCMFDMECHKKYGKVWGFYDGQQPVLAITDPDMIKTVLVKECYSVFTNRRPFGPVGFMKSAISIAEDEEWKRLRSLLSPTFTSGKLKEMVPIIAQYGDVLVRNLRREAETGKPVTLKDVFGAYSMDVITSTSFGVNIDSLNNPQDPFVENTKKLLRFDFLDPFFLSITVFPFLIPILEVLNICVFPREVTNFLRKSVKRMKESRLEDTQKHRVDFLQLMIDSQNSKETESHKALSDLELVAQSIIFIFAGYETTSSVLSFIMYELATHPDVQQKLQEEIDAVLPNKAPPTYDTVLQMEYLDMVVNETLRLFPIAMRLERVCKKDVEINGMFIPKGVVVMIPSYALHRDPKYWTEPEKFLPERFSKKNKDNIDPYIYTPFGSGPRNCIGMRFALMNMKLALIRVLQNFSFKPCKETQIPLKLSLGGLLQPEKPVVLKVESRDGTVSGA
Sequence of Cytochrome P450 2C9 (P11712 whole entry): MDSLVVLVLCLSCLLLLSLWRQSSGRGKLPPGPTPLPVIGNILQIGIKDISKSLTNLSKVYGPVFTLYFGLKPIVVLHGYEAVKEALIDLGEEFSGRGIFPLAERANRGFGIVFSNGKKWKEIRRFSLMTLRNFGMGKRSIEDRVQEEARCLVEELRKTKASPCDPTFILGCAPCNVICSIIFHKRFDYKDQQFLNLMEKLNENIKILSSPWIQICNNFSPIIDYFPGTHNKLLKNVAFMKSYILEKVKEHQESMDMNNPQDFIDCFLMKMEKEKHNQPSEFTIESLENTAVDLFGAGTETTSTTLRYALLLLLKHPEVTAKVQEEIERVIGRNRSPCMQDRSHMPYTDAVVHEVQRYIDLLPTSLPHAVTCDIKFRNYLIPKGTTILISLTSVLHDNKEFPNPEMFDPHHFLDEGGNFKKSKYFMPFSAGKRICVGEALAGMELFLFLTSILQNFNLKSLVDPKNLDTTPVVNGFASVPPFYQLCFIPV
Sequence of Cytochrome P450 2D6 (P10635 whole entry): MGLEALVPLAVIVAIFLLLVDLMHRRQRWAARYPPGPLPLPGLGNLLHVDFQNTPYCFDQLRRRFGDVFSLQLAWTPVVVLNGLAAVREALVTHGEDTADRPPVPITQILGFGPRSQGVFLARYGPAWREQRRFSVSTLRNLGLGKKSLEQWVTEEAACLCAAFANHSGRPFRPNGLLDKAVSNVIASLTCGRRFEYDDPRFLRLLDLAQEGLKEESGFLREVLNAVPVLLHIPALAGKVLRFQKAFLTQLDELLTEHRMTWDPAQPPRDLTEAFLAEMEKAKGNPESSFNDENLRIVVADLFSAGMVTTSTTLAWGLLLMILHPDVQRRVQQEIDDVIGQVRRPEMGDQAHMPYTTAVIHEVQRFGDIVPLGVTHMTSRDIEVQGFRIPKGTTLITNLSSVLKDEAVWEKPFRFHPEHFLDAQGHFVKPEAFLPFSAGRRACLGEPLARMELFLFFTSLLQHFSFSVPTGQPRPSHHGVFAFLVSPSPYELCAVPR

IC50 [1] [nM] | IC50 [2] [nM] | Structure (SMILES) | further results
0.79 | – | CN(Cc1cc(C(F)(F)F)cc(C(F)(F)F)c1)C(=O)[C@H]1CN(C(=O)NC2CCCCC2)C[C@@H]1c1ccccc1 | –
4.1 | – | CN(Cc1cc(C(F)(F)F)cc(C(F)(F)F)c1)C(=O)[C@H]1CN(C(=O)C2CCNCC2)C[C@@H]1c1ccccc1 | –
0.09 | 8 | Cc1cnc(C(=O)N2C[C@H](C(=O)N(C)Cc3cc(C(F)(F)F)cc(C(F)(F)F)c3)[C@@H](c3ccc(F)cc3C)C2)cn1 | ED50 [3]: 6 mg/kg; IC50 [4]: 11000 nM; IC50 [5]: 73000 nM; IC50 [6]: 43000 nM; ED50 [7]: 6 mg/kg
24 | – | CN(Cc1cc(C(F)(F)F)cc(C(F)(F)F)c1)C(=O)[C@H]1CN(C(=O)c2cncnc2)C[C@@H]1c1ccccc1 | –
3.7 | – | CC(=O)N1CCC(C(=O)N2C[C@H](C(=O)N(C)Cc3cc(C(F)(F)F)cc(C(F)(F)F)c3)[C@H](c3ccccc3)C2)CC1 | –
0.97 | – | CC(=O)N1CCC(C(=O)N2C[C@@H](C(=O)N(C)Cc3cc(C(F)(F)F)cc(C(F)(F)F)c3)[C@H](c3ccccc3)C2)CC1 | –
450 | – | CC(C)(C)OC(=O)N1CC[C@H](c2ccccc2)[C@@H](C(=O)NCc2cc(C(F)(F)F)cc(C(F)(F)F)c2)C1 | –
11 | – | CN(Cc1cc(C(F)(F)F)cc(C(F)(F)F)c1)C(=O)[C@H]1CN(C(=O)OC(C)(C)C)C[C@@H]1c1ccccc1 | –
0.68 | – | CN(Cc1cc(C(F)(F)F)cc(C(F)(F)F)c1)C(=O)[C@H]1CN(C(=O)C2CCCCC2)C[C@@H]1c1ccccc1 | –
0.58 | – | Cc1cnc(C(=O)N2C[C@H](C(=O)N(C)Cc3cc(C(F)(F)F)cc(C(F)(F)F)c3)[C@@H](c3ccccc3)C2)cn1 | –
142 | – | CC(C)(C)OC(=O)N1C[C@H](C(=O)NCc2cc(C(F)(F)F)cc(C(F)(F)F)c2)[C@@H](c2ccccc2)C1 | –
0.05 | 0.51 | CC(=O)N1CCC(C(=O)N2C[C@H](C(=O)N(C)C(C)(C)c3cc(C(F)(F)F)cc(C(F)(F)F)c3)[C@@H](c3ccc(F)cc3C)C2)CC1 | IC50 [4]: 49000 nM; inhibition in vivo at 6 mg/kg [8]: 2%; IC50 [5]: 57000 nM; IC50 [6]: > 100000 nM; inhibition in vivo at 2 mg/kg [9]: 100%
0.05 | 0.21 | CC(=O)N1CCC(C(=O)N2C[C@H](C(=O)N(C)Cc3cc(C(F)(F)F)cc(C(F)(F)F)c3)[C@@H](c3ccc(F)cc3C)C2)CC1 | IC50 [4]: 11000 nM; inhibition in vivo at 6 mg/kg [8]: 24%; IC50 [5]: 92000 nM; IC50 [6]: 69000 nM; inhibition in vivo at 2 mg/kg [9]: 100%
0.07 | 2.8 | CC(=O)N1CCC(C(=O)N2C[C@H](c3nc(C(C)(C)c4cc(C(F)(F)F)cc(C(F)(F)F)c4)no3)[C@@H](c3ccc(F)cc3C)C2)CC1 | inhibition in vivo at 6 mg/kg [8]: 1%; inhibition in vivo at 2 mg/kg [9]: 92%
0.17 | 20 | CC(=O)N1CCC(C(=O)N2C[C@@H](c3nc(C(C)(C)c4cc(C(F)(F)F)cc(C(F)(F)F)c4)no3)[C@H](c3ccc(F)cc3C)C2)CC1 | inhibition in vivo at 6 mg/kg [8]: 1%
0.07 | 6 | CC(=O)N1CCC(C(=O)N2C[C@H](c3noc(C(C)(C)c4cc(C(F)(F)F)cc(C(F)(F)F)c4)n3)[C@@H](c3ccc(F)cc3C)C2)CC1 | IC50 [4]: 100000 nM; IC50 [5]: 63000 nM; IC50 [6]: 9000 nM
0.03 | 0.17 | CC(=O)N1CCC(C(=O)N2C[C@@H](c3noc(C(C)(C)c4cc(C(F)(F)F)cc(C(F)(F)F)c4)n3)[C@H](c3ccc(F)cc3C)C2)CC1 | inhibition in vivo at 6 mg/kg [8]: 60%
62 | – | CN(Cc1cc(C(F)(F)F)cc(C(F)(F)F)c1)C(=O)[C@H]1CN(CC2CCCCC2)C[C@@H]1c1ccccc1 | –
13 | – | CN(Cc1cc(C(F)(F)F)cc(C(F)(F)F)c1)C(=O)[C@H]1CN(C(=O)N2CCCCC2)C[C@@H]1c1ccccc1 | –
0.84 | – | CN(Cc1cc(C(F)(F)F)cc(C(F)(F)F)c1)C(=O)[C@H]1CN(C(=O)c2ncccn2)C[C@@H]1c1ccccc1 | –
0.74 | – | CN(Cc1cc(C(F)(F)F)cc(C(F)(F)F)c1)C(=O)[C@H]1CN(C(=O)c2cnccn2)C[C@@H]1c1ccccc1 | –
3.4 | – | CN(Cc1cc(C(F)(F)F)cc(C(F)(F)F)c1)C(=O)[C@H]1CN(C(=O)c2ccncn2)C[C@@H]1c1ccccc1 | –
0.42 | 4.5 | CC(=O)N1CCC(C(=O)N2C[C@H](C(=O)N(C)Cc3cc(C(F)(F)F)cc(C(F)(F)F)c3)[C@@H](c3ccccc3)C2)CC1 (stereo in doubt; 8c) | half-life [10]: 42 min; ED50 [3]: 0.41 mg/kg; IC50 [4]: 18000 nM; IC50 [5]: 24000 nM; IC50 [6]: 26000 nM; inhibition in vivo at 3 mg/kg [11]: 29%
0.12 | – | CC(=O)N1CCC(C(=O)N2C[C@H](C(=O)N(C)Cc3cc(C(F)(F)F)cc(C(F)(F)F)c3)[C@@H](c3ccccc3)C2)CC1 (stereo in doubt; 27) | –
